# Source: PubChem BioAssay
# Shown are actives, neighbours in structure and some others; about 1.4% of the full set was active somewhere.
# FXIa inh: inhibitors of human coagulation factor XIa. purified FXIa, Boc-Glu-Ala-Arg-AMC fluorogenic substrate. P03951. AID 798. 220,000 tested, 0.14% active. inhibition, % at 5 µM;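 active = inhibition of at least 40%; inactive = inhibition below 40%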;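 note: fluorescence of freed AMC excited at 355 nm; 0% = enzyme without compound and 100% = no enzyme blank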
# Target sequence (P03951 19-387 limits assumed): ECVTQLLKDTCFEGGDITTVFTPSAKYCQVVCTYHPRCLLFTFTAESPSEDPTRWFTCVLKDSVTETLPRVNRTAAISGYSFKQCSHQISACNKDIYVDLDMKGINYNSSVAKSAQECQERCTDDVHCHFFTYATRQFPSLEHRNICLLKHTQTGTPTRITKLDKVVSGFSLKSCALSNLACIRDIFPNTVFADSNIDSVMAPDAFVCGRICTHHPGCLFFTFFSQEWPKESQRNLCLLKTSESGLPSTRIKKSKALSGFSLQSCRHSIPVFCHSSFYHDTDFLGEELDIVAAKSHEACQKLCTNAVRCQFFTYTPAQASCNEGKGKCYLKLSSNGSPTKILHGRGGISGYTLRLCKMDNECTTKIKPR
# Target sequence (P03951 388-625 limits assumed): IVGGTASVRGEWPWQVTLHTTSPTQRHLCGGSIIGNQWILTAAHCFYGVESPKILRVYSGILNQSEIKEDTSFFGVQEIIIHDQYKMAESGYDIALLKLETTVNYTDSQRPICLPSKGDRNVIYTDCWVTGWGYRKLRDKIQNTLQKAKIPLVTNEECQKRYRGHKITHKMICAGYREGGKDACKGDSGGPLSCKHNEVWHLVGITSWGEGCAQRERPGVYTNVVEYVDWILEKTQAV
# thrombin 1536: inhibitors of human thrombin | alpha-thrombin, Boc-VPR-AMC fluorogenic substrate cleavage | AID 1046 | 220,000 tested, 0.26% active | inhibition, % at 5 µM;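 active = inhibition at or above 40%; inactive = inhibition below 40%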;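 note: 0% = enzyme with no compound and 100% = wells without enzyme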
#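 signal = AMC fluorescence, 355/460 nm | material = human alpha-thrombin enzyme | control set = enzyme without compound as high, wells lacking enzyme as low | times = reaction at room temperature | read-out basis = percent inhibition scaled between no-compound controls and no-enzyme blanks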
# FXIIa inh 1536: blocks human coagulation factor XIIa protease activity | P00748 | purified FXIIa, Boc-QGR-AMC fluorogenic substrate, 2 h | inhibition, % at 5 µM | 220,000 tested, 0.3% active | AID 800; in the data active = inhibition above about 40%;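 note: 0% = enzyme with no compound and 100% = blank without enzyme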
# Furin inhibitor: blocks human furin protease activity | purified furin, fluorogenic substrate cleavage | inhibition, % at 20 µM or 30 µM | 220,000 tested, 0.061% active; in the data active = inhibition above about 25%
# KLK5 inh: inhibitors of human kallikrein 5. 210,000 tested, 0.59% active. recombinant hK5, fluorogenic AMC substrate cleavage. Q9Y337. inhibition, % at 5 µM;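 active = inhibition of 40% or more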;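 note: 0% = enzyme controls without compound and 100% = no-enzyme blanks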
# Calpain2 inh: blocks pig calpain II enzyme activity; purified calpain II, fluorogenic peptide substrate, 30 min; inhibition, % at 16 µM; 220,000 tested, 0.37% active; AID 1236;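 active = inhibition above about 50%, limit read from the data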
# * marks the source's active call; other numbers are inactive results; i = inactive; · = not tested or not shown.
SMILES,FXIa inh,thrombin 1536,FXIIa inh 1536,Furin inhibitor,KLK5 inh,Calpain2 inh
O=C(CNC(=O)c1ccc(Cl)cc1Cl)NCCCn1ccnc1,4,-5,14,-8,1,7
CN(C)S(=O)(=O)c1cccc(NC(=S)N2CCCCC2CO)c1 (stereo not given),4,·,2,-22,-5,-15
CCCCCCCCC[n+]1cccc2c3ccccc3ccc21,1,-2,14,-45,-116,-21
O=c1sc2ccccc2n1Cc1ccccc1,0,-2,16,-15,-2,14
CS(=O)(=O)c1ccc2nc(NC(=O)c3ccc(NS(=O)(=O)c4cccc([N+](=O)[O-])c4)cc3)sc2c1,4,53*,12,-28,3,-20
Cc1cccc(C(=O)N/N=C/c2ccc(OC3CSC3)cc2)c1,-8,1,10,-27,-23,-37
Cc1cc(NC(=O)CSc2nnc(N)s2)c([N+](=O)[O-])cc1C,-9,-7,3,-12,-5,-26
CCC(C)/C(C)=N/NC(=O)c1ccc(CSc2nc3ccccc3s2)cc1 (stereo not given),1,-9,4,-19,-20,22
CCOc1ccc(S(=O)(=O)N2CCCCC2)c(C)c1C,-3,-3,6,-26,-2,57*
CC12CN3CC(C)(CN(C1)C3c1ccc(Br)cc1)C2=O (stereo not given),-3,7,11,-18,68*,12
CCn1c(C)nc2cc(C(=O)n3cc(C(=O)c4ccccc4O)cn3)ccc21,14,-5,37,-30,-2,-1
CCCC1C2C(=O)N(c3cccc(C)c3)C(=O)C2ON1c1ccccc1 (stereo not given),-6,-5,1,-20,-4,4
CCCCOc1ccc(C(=O)N/C(=C\c2cccc([N+](=O)[O-])c2)C(=O)OC(C)C)cc1,-15,23,4,1,-11,51*
Cc1cc(C)cc(-n2c(C)cc(/C=N/NC(=O)CN(c3c(C)cccc3C)S(C)(=O)=O)c2C)c1,-9,-4,-1,-13,-13,8
COc1cccc2sc(NC(=O)c3ccc(S(=O)(=O)N4CCOCC4)cc3)nc12,16,19,41*,-9,32,-7
O=C(Nc1ccc(F)cc1)c1nc2c(nnn2Cc2cccc3ccccc23)c(=O)[nH]1,3,-1,12,-23,0,-8
COc1ccc2cnn(-c3ccc(OC(F)(F)F)cc3)c(=O)c2c1OC,2,-6,6,-4,-10,-14
COc1ccc(N(C(C)C(=O)N2CCC(Cc3ccccc3)CC2)S(C)(=O)=O)cc1 (stereo not given),-4,-2,5,-10,8,30
CC(=O)n1nc(-c2ccc(C)cc2)nc1NCc1ccc(F)cc1,-9,94*,-7,-17,-24,-19
CN(Cc1cccs1)C(=O)Cn1cnc2ccccc2c1=O,0,-9,7,-15,0,-6
NS(=O)(=O)c1cc2c(cc1Cl)NC(Cc1ccccc1)NS2(=O)=O (stereo not given),1,6,4,-9,2,12
CCN(CC)CCN1C(=O)c2ccccc2NC1c1ccccc1F (stereo not given),13,25,16,-20,41*,i
CCCCC(=O)c1c(O)c2ccccc2oc1=O,15,-12,10,-26,-1,17
CCC(C)C(NC(=O)C1CCC(C)CC1)C(=O)NCc1cccnc1 (stereo not given),0,-3,12,29*,-9,-8
CCOC(=O)CSc1nc(C(C)C)nc2sc(C)c(C)c12,-6,-8,4,-10,-2,54*
SMILES,FXIa inh,thrombin 1536,FXIIa inh 1536,Furin inhibitor,KLK5 inh,Calpain2 inh
O=C(O)CSc1ncnc2c1oc1ccccc12,2,2,12,-26,6,9
Cc1ccc(/C=C(\NC(=O)c2ccccc2)C(=O)N2CCCC2C(=O)O)cc1 (stereo not given),-5,-9,2,-34,-2,-27
CC1CCN(C(=O)CSc2ccc(-c3ccccc3)nn2)CC1,-5,-3,5,-15,-10,16
CCn1c(SCC(=O)N2CCN(c3cccc(Cl)c3)CC2)nc2ccccc2c1=O,1,1,9,0,-4,23
O=C1c2ccccc2C(=O)c2c1cccc2N1CCCC1,7,-4,9,-16,-7,51*
O=C(CSCc1ccc([N+](=O)[O-])cc1)Nc1ccccc1C(=O)O,-3,-8,1,-26,-1,-8
Cc1cc(=O)n2[nH]cnc2n1,18,9,24,-18,41*,12
Cc1sc(NC(=O)CSc2nnnn2C2CCCC2)c(C#N)c1C,20,-10,44*,-21,-9,17
O=C(Nc1ccc(Cl)cc1)/C(=C/c1ccc([N+](=O)[O-])cc1)c1nc2ccccc2s1,0,-3,5,-28,-9,-176
Cn1cc(-c2nnc(-c3ccccc3)o2)c2ccccc21,-11,1,-15,-23,87*,i
O=C(CC(=O)N/N=C/c1cccs1)NCc1ccccc1,-9,-1,1,-3,-4,-20
Cc1csc(NC(=O)C2CCN(S(=O)(=O)c3ccc4c(c3)oc(=O)n4C)CC2)n1,-3,-1,13,-25,-2,8
Nc1ccc(N2CCCCC2)c(Cl)c1,-3,-4,8,-15,·,-15
O=C(Nc1ccc(NC(=O)c2cccs2)cc1)c1ccc(Br)o1,10,2,16,-9,5,-72
COc1ccc(C(=O)Nc2cccc(NC(C)=O)c2)cc1OC,7,2,14,-14,0,-19
Cc1cc(C(=O)CSc2nnnn2C)c(C)n1-c1cccc(F)c1,14,49*,23,-12,34,2
Cc1ccc(C(=O)NNC(=S)NC(=O)COc2ccccc2)cc1,41*,11,25,-18,-164,15
CCC(CC)N1CCN(CC2CC=CCC2)CC1 (stereo not given),-8,-21,6,-26,-2,-19
CCCCOC(=O)n1ccc(C(=O)Nc2ccccc2OC)n1,3,45*,16,-16,4,-38
COC(=O)CSc1nnc(-c2ccccc2OC)n1-c1ccc(C)cc1,7,46*,30,4,43*,10
O=C(NCCN1CCc2ccccc2C1)C1CC(=O)N(C2CCCC2)C1 (stereo not given),5,0,73*,-17,2,-1
CC(=O)c1ccc2c(c1)N(C)c1ccccc1S2,16,17,21,-5,41*,41
Cc1ccc(-c2csc(/C=C3\SC(C)C(=O)N3CC(=O)Nc3ccccc3F)n2)cc1 (stereo not given),-2,-3,7,-28,1,67*
COc1cc(/C=C/c2nc3ccc([N+](=O)[O-])cc3s2)ccc1OCC(=O)O,2,-1,7,-6,3,-2
